# Data taken from article PMC7825275 (Cancer chemotherapy and pharmacology, 2019).
# System: patients with advanced solid tumors
# Test: Toxicity by grade
# Type: in vivo, human
# Settings: first cycle including veliparib with carboplatin and paclitaxel, n=73
# Procedure, shortened: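 Adverse events were tabulated descriptively as maximum grade in three groups: the chemotherapy-only lead-in cycle, the first veliparib-containing cycle, and all cycles. CBC and serum chemistry including liver function tests were drawn weekly during cycles 1–2, then at the start of every cycle. Veliparib was oral, twice daily on days 1–7; carboplatin/paclitaxel were IV every 21 days.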
smiles,measurement,value
C[C@]1(c2nc3c(C(N)=O)cccc3[nH]2)CCCN1 [veliparib],"Alanine aminotransferase increased, Any Grade",2 (3) number of patients (%)
same,"Alanine aminotransferase increased, Grade 1",2 (3) number of patients (%)
same,"Alanine aminotransferase increased, Grade 2",0 number of patients (%)
same,"Alanine aminotransferase increased, Grade 3",0 number of patients (%)
same,"Alanine aminotransferase increased, Grade 4",0 number of patients (%)
same,"Alkaline phosphatase increased, Any Grade",2 (3) number of patients (%)
same,"Alkaline phosphatase increased, Grade 1",1 (1) number of patients (%)
same,"Alkaline phosphatase increased, Grade 2",1 (1) number of patients (%)
same,"Alkaline phosphatase increased, Grade 3",0 number of patients (%)
same,"Alkaline phosphatase increased, Grade 4",0 number of patients (%)
same,"Allergic reaction, Any Grade",3 (4) number of patients (%)
same,"Allergic reaction, Grade 1",2 (3) number of patients (%)
same,"Allergic reaction, Grade 2",0 number of patients (%)
same,"Allergic reaction, Grade 3",0 number of patients (%)
same,"Allergic reaction, Grade 4",1 (1) number of patients (%)
same,"Alopecia, Any Grade",17 (23) number of patients (%)
same,"Alopecia, Grade 1",13 (18) number of patients (%)
same,"Alopecia, Grade 2",4 (5) number of patients (%)
same,"Alopecia, Grade 3",0 number of patients (%)
same,"Alopecia, Grade 4",0 number of patients (%)
same,"Anemia, Any Grade",24 (33) number of patients (%)
same,"Anemia, Grade 1",4 (5) number of patients (%)
same,"Anemia, Grade 2",18 (25) number of patients (%)
same,"Anemia, Grade 3",2 (3) number of patients (%)
same,"Anemia, Grade 4",0 number of patients (%)
same,"Anorexia, Any Grade",4 (5) number of patients (%)
same,"Anorexia, Grade 1",4 (5) number of patients (%)
same,"Anorexia, Grade 2",0 number of patients (%)
same,"Anorexia, Grade 3",0 number of patients (%)
same,"Anorexia, Grade 4",0 number of patients (%)
same,"Anxiety, Any Grade",1 (1) number of patients (%)
same,"Anxiety, Grade 1",1 (1) number of patients (%)
same,"Anxiety, Grade 2",0 number of patients (%)
same,"Anxiety, Grade 3",0 number of patients (%)
same,"Anxiety, Grade 4",0 number of patients (%)
same,"Any adverse event, Any Grade",67 (92) number of patients (%)
same,"Any adverse event, Grade 1",57 (78) number of patients (%)
same,"Any adverse event, Grade 2",46 (63) number of patients (%)
same,"Any adverse event, Grade 3",34 (47) number of patients (%)
same,"Any adverse event, Grade 4",26 (36) number of patients (%)
same,"Arthralgia, Any Grade",6 (8) number of patients (%)
same,"Arthralgia, Grade 1",5 (7) number of patients (%)
same,"Arthralgia, Grade 2",1 (1) number of patients (%)
same,"Arthralgia, Grade 3",0 number of patients (%)
same,"Arthralgia, Grade 4",0 number of patients (%)
same,"Aspartate aminotransferase increased, Any Grade",2 (3) number of patients (%)
same,"Aspartate aminotransferase increased, Grade 1",2 (3) number of patients (%)
same,"Aspartate aminotransferase increased, Grade 2",0 number of patients (%)
same,"Aspartate aminotransferase increased, Grade 3",0 number of patients (%)
same,"Aspartate aminotransferase increased, Grade 4",0 number of patients (%)
same,"Blood bilirubin increased, Any Grade",1 (1) number of patients (%)
same,"Blood bilirubin increased, Grade 1",1 (1) number of patients (%)
same,"Blood bilirubin increased, Grade 2",0 number of patients (%)
same,"Blood bilirubin increased, Grade 3",0 number of patients (%)
same,"Blood bilirubin increased, Grade 4",0 number of patients (%)
same,"Bone pain, Any Grade",1 (1) number of patients (%)
same,"Bone pain, Grade 1",1 (1) number of patients (%)
same,"Bone pain, Grade 2",0 number of patients (%)
same,"Bone pain, Grade 3",0 number of patients (%)
same,"Bone pain, Grade 4",0 number of patients (%)
same,"Chills, Any Grade",1 (1) number of patients (%)
same,"Chills, Grade 1",1 (1) number of patients (%)
same,"Chills, Grade 2",0 number of patients (%)
same,"Chills, Grade 3",0 number of patients (%)
same,"Chills, Grade 4",0 number of patients (%)
same,"Constipation, Any Grade",6 (8) number of patients (%)
same,"Constipation, Grade 1",4 (5) number of patients (%)
same,"Constipation, Grade 2",2 (3) number of patients (%)
same,"Constipation, Grade 3",0 number of patients (%)
same,"Constipation, Grade 4",0 number of patients (%)
same,"Cough, Any Grade",2 (3) number of patients (%)
same,"Cough, Grade 1",2 (3) number of patients (%)
same,"Cough, Grade 2",0 number of patients (%)
same,"Cough, Grade 3",0 number of patients (%)
same,"Cough, Grade 4",0 number of patients (%)
same,"Creatinine increased, Any Grade",3 (4) number of patients (%)
same,"Creatinine increased, Grade 1",3 (4) number of patients (%)
same,"Creatinine increased, Grade 2",0 number of patients (%)
same,"Creatinine increased, Grade 3",0 number of patients (%)
same,"Creatinine increased, Grade 4",0 number of patients (%)
same,"Cytokine release syndrome, Any Grade",1 (1) number of patients (%)
same,"Cytokine release syndrome, Grade 1",0 number of patients (%)
same,"Cytokine release syndrome, Grade 2",1 (1) number of patients (%)
same,"Cytokine release syndrome, Grade 3",0 number of patients (%)
same,"Cytokine release syndrome, Grade 4",0 number of patients (%)
same,"Dehydration, Any Grade",1 (1) number of patients (%)
same,"Dehydration, Grade 1",0 number of patients (%)
same,"Dehydration, Grade 2",1 (1) number of patients (%)
same,"Dehydration, Grade 3",0 number of patients (%)
same,"Dehydration, Grade 4",0 number of patients (%)
same,"Diarrhea, Any Grade",5 (7) number of patients (%)
same,"Diarrhea, Grade 1",5 (7) number of patients (%)
same,"Diarrhea, Grade 2",0 number of patients (%)
same,"Diarrhea, Grade 3",0 number of patients (%)
same,"Diarrhea, Grade 4",0 number of patients (%)
same,"Dizziness, Any Grade",3 (4) number of patients (%)
same,"Dizziness, Grade 1",3 (4) number of patients (%)
same,"Dizziness, Grade 2",0 number of patients (%)
same,"Dizziness, Grade 3",0 number of patients (%)
same,"Dizziness, Grade 4",0 number of patients (%)
same,"Dry mouth, Any Grade",2 (3) number of patients (%)
same,"Dry mouth, Grade 1",2 (3) number of patients (%)
same,"Dry mouth, Grade 2",0 number of patients (%)
same,"Dry mouth, Grade 3",0 number of patients (%)
same,"Dry mouth, Grade 4",0 number of patients (%)
same,"Dysesthesia, Any Grade",1 (1) number of patients (%)
same,"Dysesthesia, Grade 1",1 (1) number of patients (%)
same,"Dysesthesia, Grade 2",0 number of patients (%)
same,"Dysesthesia, Grade 3",0 number of patients (%)
same,"Dysesthesia, Grade 4",0 number of patients (%)
same,"Dysgeusia, Any Grade",2 (3) number of patients (%)
same,"Dysgeusia, Grade 1",2 (3) number of patients (%)
same,"Dysgeusia, Grade 2",0 number of patients (%)
same,"Dysgeusia, Grade 3",0 number of patients (%)
same,"Dysgeusia, Grade 4",0 number of patients (%)
same,"Dyspepsia, Any Grade",3 (4) number of patients (%)
same,"Dyspepsia, Grade 1",2 (3) number of patients (%)
same,"Dyspepsia, Grade 2",1 (1) number of patients (%)
same,"Dyspepsia, Grade 3",0 number of patients (%)
same,"Dyspepsia, Grade 4",0 number of patients (%)
same,"Dysphagia, Any Grade",2 (3) number of patients (%)
same,"Dysphagia, Grade 1",2 (3) number of patients (%)
same,"Dysphagia, Grade 2",0 number of patients (%)
same,"Dysphagia, Grade 3",0 number of patients (%)
same,"Dysphagia, Grade 4",0 number of patients (%)
same,"Dyspnea, Any Grade",3 (4) number of patients (%)
same,"Dyspnea, Grade 1",2 (3) number of patients (%)
same,"Dyspnea, Grade 2",1 (1) number of patients (%)
same,"Dyspnea, Grade 3",0 number of patients (%)
same,"Dyspnea, Grade 4",0 number of patients (%)
same,"Edema limbs, Any Grade",3 (4) number of patients (%)
same,"Edema limbs, Grade 1",3 (4) number of patients (%)
same,"Edema limbs, Grade 2",0 number of patients (%)
same,"Edema limbs, Grade 3",0 number of patients (%)
same,"Edema limbs, Grade 4",0 number of patients (%)
same,"Erythema multiforme, Any Grade",1 (1) number of patients (%)
same,"Erythema multiforme, Grade 1",0 number of patients (%)
same,"Erythema multiforme, Grade 2",1 (1) number of patients (%)
same,"Erythema multiforme, Grade 3",0 number of patients (%)
same,"Erythema multiforme, Grade 4",0 number of patients (%)
same,"Esophagitis, Any Grade",1 (1) number of patients (%)
same,"Esophagitis, Grade 1",1 (1) number of patients (%)
same,"Esophagitis, Grade 2",0 number of patients (%)
same,"Esophagitis, Grade 3",0 number of patients (%)
same,"Esophagitis, Grade 4",0 number of patients (%)
same,"Fatigue, Any Grade",27 (37) number of patients (%)
same,"Fatigue, Grade 1",18 (24) number of patients (%)
same,"Fatigue, Grade 2",5 (7) number of patients (%)
same,"Fatigue, Grade 3",4 (5) number of patients (%)
same,"Fatigue, Grade 4",0 number of patients (%)
same,"Febrile neutropenia, Any Grade",5 (7) number of patients (%)
same,"Febrile neutropenia, Grade 1",0 number of patients (%)
same,"Febrile neutropenia, Grade 2",0 number of patients (%)
same,"Febrile neutropenia, Grade 3",3(4) number of patients (%)
same,"Febrile neutropenia, Grade 4",2 (3) number of patients (%)
same,"Fever, Any Grade",3 (4) number of patients (%)
same,"Fever, Grade 1",2 (3) number of patients (%)
same,"Fever, Grade 2",0 number of patients (%)
same,"Fever, Grade 3",1 (1) number of patients (%)
